Rows were chosen to be rich in hits. Some 1.8% of all compounds tested hit in one or more screens of this group.
CHRM4 agonist: human M4 muscarinic receptor agonists, primary screen, CHO-K1 cells, Fluo-8 calcium fluorescence. Muscarinic acetylcholine receptor M4 (Homo sapiens), P08173. CHO-K1 hM4/Gqi5; vehicle 0%, full acetylcholine response 100%. activation, % at 3 µM. actives 0.14% (n = 360,000). AID 624127, 2012;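 active means activation above the run mean over all test wells plus 3 SD, cut at about 32% in these data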;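 further: peak over basal fluorescence ratio per well then scaled between controls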
M5 ag: human M5 muscarinic receptor agonists, primary screen, CHO-K1 cells, Fluo-8 calcium fluorescence; CHO-K1 hM5 cells; 0% DMSO wells, 100% maximal acetylcholine response; activation, % at 3 µM; AID 624037, 2012; actives 0.19% (n = 360,000);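 active means activation above the run's mean over test compounds plus 3 SD, cut at about 23% in these data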;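 further: signal is peak over basal fluorescence ratio across the kinetic read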
Target sequence (P08912 whole entry, looked up): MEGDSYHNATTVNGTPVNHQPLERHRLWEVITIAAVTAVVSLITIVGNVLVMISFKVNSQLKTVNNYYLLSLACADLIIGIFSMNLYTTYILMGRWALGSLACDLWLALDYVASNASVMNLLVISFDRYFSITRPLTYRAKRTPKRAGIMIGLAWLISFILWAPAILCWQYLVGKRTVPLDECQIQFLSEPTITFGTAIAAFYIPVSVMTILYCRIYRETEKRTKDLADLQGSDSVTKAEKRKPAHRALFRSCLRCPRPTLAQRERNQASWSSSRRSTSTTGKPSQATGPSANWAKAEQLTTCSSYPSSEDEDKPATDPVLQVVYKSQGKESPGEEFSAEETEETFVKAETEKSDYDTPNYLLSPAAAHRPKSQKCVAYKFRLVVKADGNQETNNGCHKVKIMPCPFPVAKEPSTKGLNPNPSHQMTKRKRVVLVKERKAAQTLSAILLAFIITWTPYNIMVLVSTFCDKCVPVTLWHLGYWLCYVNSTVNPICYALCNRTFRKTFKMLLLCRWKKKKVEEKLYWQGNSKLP
M5 antag: human M5 muscarinic receptor antagonists, primary screen, CHO cells, Fluo-8 calcium fluorescence; Muscarinic acetylcholine receptor M5 (Homo sapiens), P08912; CHO-hM5 cells, ACh EC80; inhibition, % at 3 µM; actives 0.59% (n = 360,000);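 active means inhibition above a per-plate cutoff, the mean of that plate's test compounds plus 3 SD, cut at about 27% in these data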
CHRM4 PAM: human M4 muscarinic receptor positive allosteric modulators, primary screen, CHO-K1 cells, Fluo-8 calcium fluorescence | Muscarinic acetylcholine receptor M4 (Homo sapiens), P08173 | CHO-K1 hM4/Gqi5, ACh EC20; 0% = ACh EC20, 100% = maximal ACh | activation, % at 3 µM | actives 0.4% (n = 360,000) | AID 624126, 2012;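 active means activation above its plate's cutoff, the mean activation of sample wells plus 3 SD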
CHRM5 PAM: human M5 muscarinic receptor positive allosteric modulators, primary screen, CHO-K1 cells, Fluo-8 calcium fluorescence | Muscarinic acetylcholine receptor M5 (Homo sapiens), P08912 | CHO-K1 hM5, ACh EC20 PAM; 0% = ACh EC20, 100% = ACh EC100 | activation, % at 3 µM | actives 0.3% (n = 360,000) | AID 624038, 2012;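 active means activation above the run cutoff, the mean activation of all test compounds plus 3 SD, cut at about 18% in these data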
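Assay system – human M5 receptor in CHO-K1 cells · Read-out – % activation, ACh-normalized · Technique – Fluo-8 calcium fluorescence · Dosing – single-point, 3 µM nominal · Incubation – Fluo-8 loading 80 min at 37 °C plus 30 min room temperature · Repeats – singlicate, one well per test compound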
M4 antag: human M4 muscarinic receptor antagonists, primary screen, CHO cells, Fluo-8 calcium fluorescence. Muscarinic acetylcholine receptor M4 (Homo sapiens), P08173. CHO-hM4 cells, ACh EC80. inhibition, % at 3 µM. actives 0.73% (n = 360,000);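 active means inhibition above its plate's cutoff, the mean inhibition of sample wells plus 3 SD, cut at about 27% in these data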
Of the large screens only hits and unclear results are named; the others gave an inactive call.

CC1Nc2ncnc(N3CCOCC3)c2N(Cc2ccc(Cl)cc2)C1=O (stereo not drawn)	none
C=CCNC(=S)Nc1ccc(OC(F)F)c(Cl)c1	M5 antag 29
CN(C)c1cccc(C(=O)NCCCSc2ccccc2)c1	none
Nc1nc(-c2ccccn2)nc(N)c1Cc1c(F)cccc1Cl	CHRM5 PAM 18.7
CCOc1ccc(NC(=O)CN2C(=O)NC(C)(c3ccc(OC(F)F)cc3)C2=O)cc1 (stereo not drawn)	CHRM4 agonist 51
C=CCN1C(=O)C(Cc2ccc(SC(F)F)cc2)SC1=Nc1ccc(C(=O)O)cc1 (stereo not drawn)	M5 antag 27.2
O=[N+]([O-])c1cc(Cl)cc(/C=N/n2cnnc2)c1O	CHRM5 PAM 25
COc1ccc(C(=O)Oc2cc3c4c(c2)C(C)=CC(C)(C)N4C(=O)C3=O)cc1OC	none
CCCCn1c(N)c(N(CC(C)C)C(=O)c2ccc(OCC3CCCO3)cc2)c(=O)[nH]c1=O (stereo not drawn)	none
Cc1ccc(-c2ccc(S(=O)(=O)Nc3cccnc3)cc2)cc1	none
O=C1[C@@H]2Cc3c([nH]c4ccccc34)CN2C(=O)CN1CCCO	none
CCOC(=O)C1(Cc2ccc(OC)cc2)CCN(C(=O)CN2CCCCC2=O)CC1	M5 antag 28
COC(=O)C1=C(C)NC2=C(C(=O)CC(C)(C)C2)C1c1ccccn1 (stereo not drawn)	none
Fc1ccc(-c2cc3nc(-c4ccccc4)cc(N4CCN(CCN5CCOCC5)CC4)n3n2)cc1	CHRM4 agonist 33
O=C(OCCC12CC3CC(CC(C3)C1)C2)c1ccc(NCc2cc(O)ccc2O)cc1	CHRM5 PAM 26.8
C[C@H](NC(=O)c1nc[nH]c1C(=O)NCc1ccc(CNC(=O)OC(C)(C)C)cc1)C(=O)OCc1ccccc1	M5 antag 29.3, M4 antag 49.7
COc1ccc(C(C(=O)NC2CCCCC2)N(C(=O)c2ccco2)c2ccccc2C(C)=O)cc1OC (stereo not drawn)	none
Cc1cc(/C=C2\SC(=S)N(Cc3ccco3)C2=O)c(C)n1-c1cccnc1	none
O=C(NNC(=O)c1cccc2ccccc12)c1ccc(-c2ccccc2)cc1	none
O=C1CC(=O)CC(c2ccccc2)C1	none
CCNC(=O)NC1c2ccccc2CSc2ccccc21 (stereo not drawn)	none
Cc1nn(-c2ccc(C(=O)O)cc2)c(N)c1-c1ccccc1	none
Cc1cc(C)n(-c2ccc(C(=O)Nc3cccc(S(=O)(=O)N(C)C)c3)cc2)n1	none
O=C(CCNc1ccc(Cc2ccncc2)cc1)c1cccc([N+](=O)[O-])c1	M4 antag 28
CCCCC(O)(CCN1CCOCC1)c1ccc(Cl)cc1 (stereo not drawn)	M5 antag 32.2, M4 antag 67.5
C#CCOCCOCCOCCNc1nc(N2CCN(C(=O)CCCCCCCCCCNC(=O)[C@H]([C@@H](C)CC)n3cc(CCCCCN)nn3)CC2)nc(N2CCN(C(=O)CCCCCCCCCCNC(=O)[C@H]([C@@H](C)CC)n3cc(CCCCN=C(N)N)nn3)CC2)n1	none
O=C(CSc1nnc(CNc2ccc(F)cc2)o1)c1ccccc1	CHRM4 PAM 22.8
CCCN(CC#CC(O)(c1ccccc1)c1cccnc1)CCC (stereo not drawn)	none
O=C1O[C@H]([C@@H](O)CO)C(O)=C1O	M5 ag 70
O=C(CN1C(=O)c2ccccc2S1(=O)=O)NCc1ccccc1	none
CC1CCCC(C)N1C(=O)CN1C(=O)C(C)(C)Oc2ccc(C(=O)NC3CCCC3)cc21 (stereo not drawn)	M4 antag 26.5
Cc1n[nH]c2ccccc2c1=O	none
CCCCN1C(=N)N([C@@H](C)CN2CCC[C@H]2CN2C(N)=NC[C@H]2CC(C)C)C[C@H]1Cc1ccccc1	M5 antag 33.1
CC(=O)Nc1ccc2c(c1)OCCOCCOc1cc(NC(C)=O)ccc1OCCO2	M4 antag 27
COC(=O)c1sc(-c2ccccc2)cc1NC(=O)c1ccc(OC)cc1	CHRM4 PAM 24.1
NNC(=O)Cc1cccc2ccc(Cl)cc12	none
CSc1nc(SC(C)C(=O)O)c2c3c(sc2n1)COC(C)(C)C3 (stereo not drawn)	none
O=C1N[C@@H](Cc2c[nH]c3ccccc23)COC(=O)[C@@H](Cc2ccc(F)cc2)C/C=C\C[C@H]1CC(=O)N(CCO)Cc1ccccc1	M4 antag 28.3
CCOc1cc(NCc2ccccc2)c2ncn(C(C)C)c2c1	none
Cc1ccc(NC(=O)COC(=O)c2ccc(S(=O)(=O)N3CCCC3)cc2)cc1	none
O=C1N[C@@H](c2ccccc2)COC(=O)[C@H](Cc2ccc(F)cc2)CC/C=C/C[C@H]1CC(=O)N(CCO)Cc1ccccc1	none
Cc1cc(C)c(NS(=O)(=O)c2ccccc2)c(C)c1NS(=O)(=O)c1ccccc1	none
O=c1[nH]c(C2CCN(S(=O)(=O)c3ccccc3)CC2)nc2c1nnn2Cc1ccccc1	M4 antag 67.0
CCN(CC)C(=O)c1csc(COCCO)n1	none
CCOc1ccc(S(=O)(=O)NCCC(=O)NC2CCN(Cc3ccccc3)CC2)cc1	none
N=C(N)SCC1=CCS(=O)(=O)C1	M5 antag 31.5
Cc1ccc(CONC(=O)c2cccc([N+](=O)[O-])c2)cc1	none
CCOC(=O)C1CCN(C(=O)Cn2c(=O)oc3cc(S(=O)(=O)N4CCCC4)ccc32)CC1	none
COc1ccccc1CCNC(=O)C(=O)NCC1OCCN1S(=O)(=O)c1ccc(OC)c(OC)c1 (stereo not drawn)	none

Screening data deposited in PubChem by The Scripps Research Institute Molecular Screening Center.
